For twelve compounds, Activity, Activity_index and Stability results are on record in ChEMBL document CHEMBL5104216, “Fragment-Sized Thiazoles in Fragment-Based Drug Discovery Campaigns: Friend or Foe?” (ACS Med Chem Lett, 2022).

In data set [1] the target is UDP-N-acetylglucosamine 1-carboxyvinyltransferase (Escherichia coli K-12) (UniProt P0A749). In words: Inhibition of recombinant Escherichia coli MurA assessed as residual activity at 500 uM using UDP-N-acetylglucosamine as substrate preincubated for 30 mins in presence of 1 mM DTT followed by substrate addition and measured by malachite green based colorimetric assay relative to control.

Data set [2] has the same target. In words: Inhibition of recombinant Escherichia coli MurA assessed as residual activity at 500 uM using UDP-N-acetylglucosamine as substrate and measured by malachite green based colorimetric assay relative to control. A digest of the protocol: (§1)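 Screened at 500–625 μM with malachite green colorimetric read-out. Activity threshold was <50% residual activity.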

Data set [3] is described as follows: Redox activity of compound assessed as redox index at 100 uM in presence of 1 mM DTT measured by HRP-PR assay. The format is physicochemical. A digest of the protocol: (§2)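 H2O2 from redox cycling, with or without DTT, detected with horseradish peroxidase-phenol red (HRP-PR).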
Data set [4] deals with UDP-N-acetylglucosamine 1-carboxyvinyltransferase (Escherichia coli K-12) (UniProt P0A749). In words: Inhibition of recombinant Escherichia coli MurA assessed as residual activity at 500 uM using UDP-N-acetylglucosamine as substrate preincubated for 30 mins followed by substrate addition and measured by malachite green based colorimetric assay relative to control. A digest of the protocol:
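E. coli MurA at 500–625 μM with 30 min preincubation before substrate addition. Malachite green colorimetric read-out. Activity threshold was <50% residual activity.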

For data set [5], the target named is Replicase polyprotein 1ab (Severe acute respiratory syndrome coronavirus 2) (UniProt P0DTD1). The data set can be described thus: Inhibition of recombinant SARS-CoV-2 3CLpro expressed in Escherichia coli NiCo21(DE3) assessed as residual activity at 500 uM using DABCYL-KTSAVLQSGFRKME-EDANS as substrate preincubated for 30 mins followed by substrate addition and measured by FRET assay relative to control. A digest of the protocol:
(§3)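 Kinetic fluorescence read-out of cleavage of a FRET substrate carrying a DABCYL–EDANS pair. Compounds were tested at 500–625 μM, and <50% residual activity was taken as the activity threshold. To exclude false positives, absorbance at the excitation and emission wavelengths and autofluorescence of the compounds were measured.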

Data set [6] can be described thus: Redox activity of compound assessed as redox index at 100 uM in presence of 100 uM TCEP measured by H2DCFDA assay. In kind it is physicochemical. The essentials: (§4)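 Reactive oxygen species, with or without the reducing agent TCEP, detected with the fluorescent probe H2DCFDA. Compound spectral interference (autofluorescence) checked under the assay conditions.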

For data set [7], the target named is D-alanine--D-alanine ligase B (Escherichia coli K-12) (UniProt P07862). The data set can be described thus: Inhibition of recombinant Escherichia coli DdlB assessed as residual activity at 500 uM using D-alanine as substrate incubated for 20 mins and measured by malachite green based colorimetric assay relative to control. A digest of the protocol:
as §1

A short description of data set [8]: Redox activity of compound assessed as redox index at 1 uM measured by resazurin assay. The format is physicochemical. A digest of the protocol:
(§5)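 Free radicals formed by redox cycling with DTT detected with resazurin by fluorimetric read-out. Spectral interference checked.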

For data set [9], the system named is Mycobacterium tuberculosis. In words: Inhibition of Mycobacterium tuberculosis MetAP1a assessed as residual activity at 625 uM using L-methionine 7-amido-4-methylcoumarin as fluorogenic substrate and measured by fluorescence based assay. A digest of the protocol: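 Kinetic fluorescence assay in which the enzyme hydrolyses L-methionine 7-amido-4-methylcoumarin to fluorescent 7-amino-4-methylcoumarin. Compounds were tested at 500–625 μM, and activity was called at <50% residual activity. Spectral interference was checked by measuring absorbance at the excitation and emission wavelengths and compound autofluorescence.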

Data set [10] in a line: Redox activity of compound assessed as redox index at 10 uM measured by resazurin assay. In kind it is physicochemical. A digest of the protocol: as §5
Data set [11] concerns the target Replicase polyprotein 1ab (Severe acute respiratory syndrome coronavirus 2) (UniProt P0DTD1). In words: Inhibition of recombinant SARS-CoV-2 3CLpro expressed in Escherichia coli NiCo21(DE3) assessed as residual activity at 500 uM using DABCYL-KTSAVLQSGFRKME-EDANS as substrate preincubated for 30 mins in presence of 1mM DTT followed by substrate addition and measured by FRET assay relative to control. A digest of the protocol: as §3

Data set [12] in a line: Aqueous stability of the compound at pH 7.4 measured after 60 mins by spectrophotometric analysis. In kind it is physicochemical. Conditions: buffer, pH 7.4, 1 h. A digest of the protocol: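 Followed by spectrophotometry as changes in the compound absorption spectrum over time in 50 mM Tris-HCl pH 7.4, 0.5 mM EDTA, read after 60 min in 96-well microplate format. Compounds with low absorbance were not evaluated.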

A short description of data set [13]: Redox activity of compound assessed as redox index at 100 uM measured by HRP-PR assay. The format is physicochemical. The essentials:
as §2

Data set [14] can be described thus: Redox activity of compound assessed as redox index at 100 uM measured by H2DCFDA assay. In kind it is physicochemical. A digest of the protocol: as §4

Sequence of UDP-N-acetylglucosamine 1-carboxyvinyltransferase (Escherichia coli K-12) (P0A749 whole entry): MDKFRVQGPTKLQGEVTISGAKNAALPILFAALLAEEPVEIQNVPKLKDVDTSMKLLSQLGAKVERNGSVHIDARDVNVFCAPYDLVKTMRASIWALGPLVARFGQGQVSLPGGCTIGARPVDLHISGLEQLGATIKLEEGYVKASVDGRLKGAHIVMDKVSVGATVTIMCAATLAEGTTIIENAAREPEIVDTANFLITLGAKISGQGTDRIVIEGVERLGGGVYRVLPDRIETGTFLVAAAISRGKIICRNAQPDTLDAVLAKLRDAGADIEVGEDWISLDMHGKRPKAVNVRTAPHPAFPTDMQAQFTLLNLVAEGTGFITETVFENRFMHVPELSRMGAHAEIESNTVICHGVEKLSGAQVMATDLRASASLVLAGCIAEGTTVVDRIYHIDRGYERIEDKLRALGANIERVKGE

As for `Cc1nc(Br)sc1C(=O)O`, the Activity came out at 102% in data set [1]; 72.4% in data set [2]; 18.5% in data set [4]; 100% in data set [5]; 94% in [7]; 43.4% in data set [9]. The Activity in data set [11] turned out to be 92.9%. Besides, the Activity_index in data set [3] turned out to be 1; in data set [6], 1.1; in [8] it was 0.9; in data set [10], 0.9; in [13], 1; in data set [14], 1.2. The Stability result in data set [12] is listed as “Stable”.

For the compound `COC(=O)CC(=O)Nc1ncc(Br)s1`, the Activity turned out to be 107% in [1]; 97.9% in data set [2]; 60.9% in data set [4]; 95.3% in data set [5]; 88% in data set [7]; 78.2% in data set [9]. In addition, in data set [11], the Activity is 86%. Further, the Activity_index in data set [3] is 1; in data set [6] it was 1; in data set [8], 1; in data set [10] it was 0.9; in data set [13], 1; in data set [14], 1.2. Further, the Stability result in data set [12] is listed as “Stable”.

For the compound `Cc1nc(-c2ccc(C(=O)O)cc2)cs1`, the Activity was determined as 101% in data set [1]; 102% in data set [2]; 113% in data set [4]; 149% in data set [5]; 94% in data set [7]; 136% in data set [9]. The Activity in data set [11] came to 81.2%. The Activity_index in data set [3] worked out at 1; in data set [6], 0.9; in [8] it was 0.9; in data set [10] it was 1.1; in [13], 1; in data set [14] it was 0.9. Also, in data set [12], the Stability result is recorded as “Stable”.

Regarding `CCOC(=O)Cc1csc(N)n1`, the Activity turned out to be 88.1% in data set [1]; 85.5% in data set [2]; 66.3% in [4]; 103% in data set [5]; 94% in data set [7]; 132% in data set [9]. Also, the Activity in data set [11] was 82.1%. The Activity_index is 1 in data set [3]; 1 in data set [6]; 0.9 in [8]; 1 in data set [10]; 1 in [13]; 1.2 in [14]. Moreover, the Stability entry in data set [12] is “Stable”.

In the case of `Cc1nnc(N)s1`, the Activity in data set [1] came out at 99.4%; in data set [2] it was 92.9%; in data set [4], 89.5%; in [5], 121%; in [7] it was 98%; in data set [9], 114%. Further, the Activity in data set [11] was 81.9%. The Activity_index is recorded as 1 in [3]; 1 in data set [6]; 0.9 in data set [8]; 0.9 in data set [10]; 1 in [13]; 1 in data set [14]. Further, the Stability result in data set [12] is reported as “Stable”.

With `Nc1nnc(C2CC2)s1`, the Activity in data set [1] turned out to be 99.8%; in data set [2], 3.5%; in data set [4], 2.2%; in [5], 34.2%; in [7] it was 96%; in data set [9], 92.5%. In addition, the Activity in data set [11] worked out at 79.3%. Moreover, the Activity_index in [3] is reported as 1.1; in data set [6], 1.2; in [8], 0.9; in data set [10], 0.9; in data set [13], 1.1; in [14] it was 1.2. For the same compound, the Stability entry in data set [12] is “Stable”.

For the compound `Cc1csc(N)n1`, the Activity was found to be 102% in data set [1]; 99.3% in [2]; 93.3% in [4]; 96.7% in data set [5]; 90% in data set [7]; 123% in data set [9]. For the same compound, the Activity in data set [11] stood at 82.4%. Moreover, the Activity_index is recorded as 1 in data set [3]; 0.8 in [6]; 0.9 in data set [8]; 1 in data set [10]; 1 in data set [13]; 1 in data set [14]. Besides, in data set [12], the Stability result is listed as “Stable”.

As for `Fc1ccc(-c2csc(Br)n2)cc1F`, the Activity in data set [1] turned out to be 81.9%; in data set [2] it was 89.1%; in data set [4], 12%; in data set [5], 85.1%; in data set [7], 136%; in data set [9], 84.4%. Moreover, in [11], the Activity is 78.9%. Further, the Activity_index is given as 1 in [3]; 0.9 in data set [6]; 0.9 in data set [8]; 0.9 in data set [10]; 1 in data set [13]; 0.8 in data set [14]. Moreover, the Stability entry in [12] is given as “Unstable”.

Regarding `CCOC(=O)c1csc(Br)n1`, the Activity was found to be 100% in data set [1]; 89.8% in data set [2]; 84% in data set [4]; 71.7% in data set [5]; 97% in [7]; 90.8% in data set [9]. In [11], the Activity stood at 80.7%. Moreover, the Activity_index is 1 in [3]; 0.9 in data set [6]; 0.9 in [8]; 1 in data set [10]; 1 in [13]; 1 in [14]. Besides, the Stability result in [12] is reported as “Stable”.

Regarding `O=C(O)c1scnc1Br`, the Activity is 111% in data set [1]; 99.5% in data set [2]; 83.1% in data set [4]; 135% in [5]; 96% in [7]; 122% in data set [9]. For the same compound, the Activity in data set [11] came to 80.1%. Also, the Activity_index stood at 1 in data set [3]; 1.1 in data set [6]; 0.9 in [8]; 0.9 in [10]; 1 in [13]; 1.1 in [14]. For the same compound, the Stability entry in data set [12] is recorded as “Stable”.

Turning to `Clc1nccs1`, the Activity in data set [1] came to 107%; in data set [2], 18.9%; in data set [4], 0.8%; in [5], 23.1%; in data set [7] it was 93%; in [9], 122%. Besides, in data set [11], the Activity worked out at 73.8%. Also, the Activity_index in data set [3] came out at 1; in data set [6] it was 0.9; in data set [8] it was 1; in data set [10], 0.9; in data set [13] it was 1; in data set [14], 1. Besides, the Stability result in [12] was “Stable”.

Regarding `N#Cc1cnc(NC(=O)CC(=O)O)s1`, the Activity in [1] is 109%; in [2], 72.3%; in [4], 20.3%; in data set [5] it was 93.5%; in data set [7], 96%; in data set [9], 146%. In addition, the Activity in data set [11] is 79.7%. In addition, the Activity_index in [3] was 1; in [6], 0.8; in data set [8], 0.9; in data set [10], 1; in data set [13], 1; in data set [14] it was 0.7. In data set [12], the Stability result is “Stable”.
